Measurements collected from several papers.
Compare with care: the assays were run in different laboratories.
Target: Tyrosine-protein kinase receptor Tie-1 (TIE1, Homo sapiens, UniProt P35590)

Compound | read-out | technique | tested at | remaining binding [%]
Cc1cnc(Nc2ccc(C(=O)N3CCC(N4CCCC4)CC3)cc2)nc1-c1cc2ccccc2s1 | binding | competition with immobilised ligand | 1 µM | 10
O=C(Nc1c[nH]nc1C(=O)NC1CCNCC1)c1cc(F)cc(F)c1 | binding | competition with immobilised ligand | 1 µM | 100
C[C@@H](c1ccc(-n2cnc3c(N)ncnc32)cc1)N1CCc2nn(C)c(Cc3ccccc3)c2C1=O | binding | competition with immobilised ligand | 0.1 µM | 84
Cc1cc(-n2nc(Cc3cc(F)cc(C(F)(F)F)c3)nc2C)ccc1C(N)=O | cell-free assay | competition with immobilised ligand | 1 µM | 100
O=C(NCCCN1CCOCC1)c1ccc(Nc2nccc(-c3cc4ccccc4s3)n2)cc1 | binding | competition with immobilised ligand | 1 µM | 48
CN(C)c1nccc(-c2cnc3ncccn23)n1 | binding |  | 1 µM | 83
C[C@H](NC(=O)c1cnc2n1[C@](C)(Cc1ccc(C#N)cc1)C(=O)N2c1cc(Cl)c(F)c(Cl)c1)C(=O)NC1(c2ccccn2)CC1 | cell-free assay | competition with immobilised ligand | 1 µM | 100
Cc1cnn2ncc(-c3ccnc(N(C)C)n3)c2c1 | binding |  | 1 µM | 98
CNC(=O)c1ccc(Nc2ncc(C(F)(F)F)c(NCc3nccnc3N(C)S(C)(=O)=O)n2)cc1 | cell-free assay | competition with immobilised ligand | 0.1 µM | 47
O=C(NCCCN1CCOCC1)c1ccc(Nc2ncc(Cl)c(-c3ccc(Cl)s3)n2)cc1 | binding | competition with immobilised ligand | 1 µM | 44
CC1CCCN1c1nccc(-c2cnn3ncccc23)n1 (stereo not shown) | binding |  | 1 µM | 100
COc1cnc(Nc2cccc(S(N)(=O)=O)c2)nc1N1CCN(c2ccccc2)C(=O)C1 | binding | competition with immobilised ligand | 1 µM | 100
COc1ncc2cc3ccccc3nc2c1C#N | cell-free assay | competition with immobilised ligand | 5 µM | 100
CN(c1nccc(-c2cnn3ncccc23)n1)C1CC1 | binding |  | 1 µM | 100
CCCCN(CCCC)C(=O)CN1C[C@@H](c2cc(OC)c3c(c2)OCO3)[C@H](C(=O)O)[C@H]1CC(C)(C)CCC | cell-free assay | competition with immobilised ligand | 1 µM | 94.7
FC(F)(F)Oc1cccc(-c2cnc3ccc(-c4ccncc4)nn23)c1 | cell-free assay | competition with immobilised ligand | 5 µM | 84
C[C@@H]1CCN(c2nccc(-c3cnn4ncccc34)n2)C1 | binding |  | 1 µM | 100
CCN1CCN(Cc2ccc(C(=O)Nc3ccc(C)c(Oc4ccc5c(c4)CC(=O)N5)c3)cc2C(F)(F)F)CC1 | binding | competition with immobilised ligand | 1 µM | 79
CCS(=O)(=O)c1cc2cc(C[C@](O)(CC(C)(C)c3ccc(F)cc3C(N)=O)C(F)(F)F)[nH]c2cn1 | cell-free assay | competition with immobilised ligand | 1 µM | 100
N[C@@H]1CCN(c2nccc(-c3cnn4ncccc34)n2)C1 | binding |  | 1 µM | 100
CNCc1ccccc1-c1csc([C@H](C)Nc2nc(C)nc3cc(OC)c(OC)cc23)c1 | cell-free assay | competition with immobilised ligand | 1 µM | 100
C=CC(=O)N1CCC(C(=O)NCC(=O)N2CCN(c3nc(-c4cnc(N)nc4C(F)F)nc(N4CCOCC4)n3)CC2)CC1 | binding | competition with immobilised ligand | 1 µM | 100
